# What was measured:
# Vasopressin V1a receptor [1] = molecular target: T1, Vasopressin V1a receptor (Rattus norvegicus, UniProt P30560); assay: Inhibition constant for V1a receptor of rat liver membrane
# Procedure, shortened: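 Competition binding on rat liver membranes (male rat), 5 or 10 μg/assay, 45 min at 30 °C in the dark. Unlabeled peptide 10^-11 to 10^-7 or 10^-6 M against 60 pM [125I]Phaa-D-Tyr(Me)-Phe-Gln-Asn-Arg-Pro-Arg-Tyr-NH2. Nonspecific binding with 1 μM vasopressin. Separation by GF/C filtration. Ki = IC50 × Kd/(Kd + [tracer]), tracer Kd 0.06 nM. Triplicates.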
# Vasopressin V1a receptor [2] = molecular target: T1, Vasopressin V1a receptor; assay: Tested for dissociation constant at V1a receptor of rat liver membrane
# Procedure, shortened: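 Saturation binding of the 125I-labeled azido analogues on rat liver membranes (5 μg), rising labeled-ligand concentrations, run as the competition protocol (45 min, 30 °C, Tris-HCl pH 7.4, MgCl2, BSA, filtration). Nonspecific binding with 250-fold excess of the matching unlabeled analogue. Kd from Scatchard plot. Triplicate values, three independent experiments.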
# Vasopressin V1a receptor [3] = molecular target: T1, Vasopressin V1a receptor; assay: Tested for inhibition constant determined from vasopressin induced inositol phosphates accumulation performed on WRK1 cell line of V1a receptor subtype; assay type: cell-based
# Procedure, shortened: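 WRK1 cells prelabeled 3 days with myo-[3H]inositol (2 μCi/mL), then serum-starved 30 min. Preincubated 15 min at 37 °C in PBS with 10 mM LiCl, 1 mg/mL BSA and analogue, then 3 nM AVP or vehicle for 6 min. Stopped with perchloric acid. Total inositol phosphates separated on Dowex. Ki act derived from the antagonism curves. At least three experiments in duplicate.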
# Oxytocin receptor = molecular target: T2, Oxytocin receptor (Rattus norvegicus, UniProt P70536); assay: Tested for inhibition constant at OT receptor of rat mammary glands
# T2 sequence (P70536 whole entry): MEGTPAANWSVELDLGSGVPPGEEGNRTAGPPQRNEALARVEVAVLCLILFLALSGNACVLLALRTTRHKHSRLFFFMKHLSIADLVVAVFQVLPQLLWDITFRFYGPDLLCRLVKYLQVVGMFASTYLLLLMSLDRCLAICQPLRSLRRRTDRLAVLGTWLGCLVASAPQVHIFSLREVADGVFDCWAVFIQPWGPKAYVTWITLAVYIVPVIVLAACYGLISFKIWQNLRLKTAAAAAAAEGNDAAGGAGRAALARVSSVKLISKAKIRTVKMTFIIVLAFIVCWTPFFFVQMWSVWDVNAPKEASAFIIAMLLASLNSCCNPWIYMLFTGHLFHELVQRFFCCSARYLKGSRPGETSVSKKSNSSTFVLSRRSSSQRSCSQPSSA
# Procedure, shortened: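 Rat mammary gland membranes (female rat), 2 or 5 μg/assay, 45 min at 30 °C in 50 mM Tris-HCl pH 7.4, 5 mM MgCl2, 1 mg/mL BSA. Competition against 60 pM [125I]d(CH2)5[Tyr(Me)2,Thr4,Orn8,Tyr-NH2 9]VT. Nonspecific binding with 1 μM oxytocin. Filtration over GF/C. Triplicate determinations.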
# Vasopressin V2 receptor = Vasopressin V2 receptor (Rattus norvegicus, UniProt Q00788); assay: Tested for inhibition constant at V2 receptor of rat kidney membrane
# Chain of Vasopressin V2 receptor (Q00788 whole entry): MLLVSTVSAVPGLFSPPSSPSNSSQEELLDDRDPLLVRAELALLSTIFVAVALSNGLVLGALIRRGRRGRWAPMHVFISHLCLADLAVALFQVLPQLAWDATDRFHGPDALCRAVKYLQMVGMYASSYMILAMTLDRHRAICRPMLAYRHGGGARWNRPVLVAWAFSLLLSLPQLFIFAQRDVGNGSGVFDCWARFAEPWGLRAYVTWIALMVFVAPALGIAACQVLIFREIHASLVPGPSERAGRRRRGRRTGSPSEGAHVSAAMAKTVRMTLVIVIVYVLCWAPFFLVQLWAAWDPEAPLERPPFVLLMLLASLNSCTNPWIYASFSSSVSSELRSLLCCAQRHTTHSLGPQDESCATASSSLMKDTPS
# Procedure, shortened: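 Rat renal medullary membranes (male rat, freshly prepared), 28.5 μg/assay, 45 min at 30 °C in 50 mM Tris-HCl pH 7.4, 5 mM MgCl2, 1 mg/mL BSA. Competition against 10^-9 M [3H]AVP. Nonspecific binding with 1 μM vasopressin. Filtration over GF/C. Triplicate determinations.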
# T1 sequence (P30560 whole entry): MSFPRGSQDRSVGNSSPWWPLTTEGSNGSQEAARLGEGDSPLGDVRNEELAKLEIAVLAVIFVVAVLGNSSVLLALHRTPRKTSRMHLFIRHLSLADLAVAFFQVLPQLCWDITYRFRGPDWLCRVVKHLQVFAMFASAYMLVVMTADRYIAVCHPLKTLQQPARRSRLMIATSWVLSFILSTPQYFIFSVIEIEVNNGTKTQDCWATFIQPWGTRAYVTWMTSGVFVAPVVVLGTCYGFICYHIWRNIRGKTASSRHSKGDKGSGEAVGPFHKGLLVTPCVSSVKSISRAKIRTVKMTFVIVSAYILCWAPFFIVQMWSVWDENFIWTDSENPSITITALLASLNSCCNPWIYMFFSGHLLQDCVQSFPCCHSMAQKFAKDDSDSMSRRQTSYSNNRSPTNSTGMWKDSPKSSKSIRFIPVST
Structure (SMILES),Ki (Vasopressin V1a receptor [1]) [pM],Kd (Vasopressin V1a receptor [2]) [pM],Ki (Vasopressin V1a receptor [3]) [pM],Ki (Oxytocin receptor) [pM],Ki (Vasopressin V2 receptor) [pM]
COc1ccc(C[C@@H](NC(=O)c2ccc(N=[N+]=[N-])cc2)C(=O)N[C@@H](Cc2ccccc2)C(=O)N[C@@H](CCC(N)=O)C(=O)N[C@@H](CC(N)=O)C(=O)N[C@@H](CCCNC(=N)N)C(=O)N2CCC[C@H]2C(=O)N[C@@H](CCCNC(=N)N)C(=O)N[C@@H](Cc2ccc(O)cc2)C(N)=O)cc1,20000,–,–,–,–
COc1ccc(C[C@@H](NC(=O)c2cccc(N=[N+]=[N-])c2)C(=O)N[C@@H](Cc2ccccc2)C(=O)N[C@@H](CCC(N)=O)C(=O)N[C@@H](CC(N)=O)C(=O)N[C@@H](CCCN=C(N)N)C(=O)N2CCC[C@H]2C(=O)N[C@@H](CCCN=C(N)N)C(=O)N[C@@H](Cc2ccc(O)cc2)C(N)=O)cc1,17800,–,–,–,–
COc1ccc(C[C@@H](NC(=O)Cc2ccc(N=[N+]=[N-])cc2)C(=O)N[C@@H](Cc2ccccc2)C(=O)N[C@@H](CCC(N)=O)C(=O)N[C@@H](CC(N)=O)C(=O)N[C@@H](CCCNC(=N)N)C(=O)N2CCC[C@H]2C(=O)N[C@@H](CCCNC(=N)N)C(=O)N[C@@H](Cc2ccc(O)cc2)C(N)=O)cc1 (stereo in doubt; 13),120,–,–,–,–
COc1ccc(C[C@@H](NC(=O)CCc2ccc(N=[N+]=[N-])cc2)C(=O)N[C@@H](Cc2ccccc2)C(=O)N[C@@H](CCC(N)=O)C(=O)N[C@@H](CC(N)=O)C(=O)N[C@@H](CCCN=C(N)N)C(=O)N2CCC[C@H]2C(=O)N[C@@H](CCCN=C(N)N)C(=O)N[C@@H](Cc2ccc(O)cc2)C(N)=O)cc1 (stereo in doubt; 15),200,–,–,–,–
COc1ccc(C[C@@H](NC(=O)CCCc2ccc(N=[N+]=[N-])cc2)C(=O)N[C@@H](Cc2ccccc2)C(=O)N[C@@H](CCC(N)=O)C(=O)N[C@@H](CC(N)=O)C(=O)N[C@@H](CCCN=C(N)N)C(=O)N2CCC[C@H]2C(=O)N[C@@H](CCCN=C(N)N)C(=O)N[C@@H](Cc2ccc(O)cc2)C(N)=O)cc1 (stereo in doubt; 17),40,–,–,–,–
COc1ccc(C[C@@H](NC(=O)CCc2ccc(N=[N+]=[N-])cc2)C(=O)N[C@@H](Cc2ccccc2)C(=O)N[C@@H](CCC(N)=O)C(=O)N[C@@H](CC(N)=O)C(=O)N[C@@H](CCCN=C(N)N)C(=O)N2CCC[C@H]2C(=O)N[C@@H](CCCN=C(N)N)C(=O)N[C@@H](Cc2ccc(O)cc2)C(N)=O)cc1 (stereo in doubt; 20),470,190,110,37700,1600
COc1ccc(C[C@@H](NC(=O)CCCc2ccc(N=[N+]=[N-])cc2)C(=O)N[C@@H](Cc2ccccc2)C(=O)N[C@@H](CCC(N)=O)C(=O)N[C@@H](CC(N)=O)C(=O)N[C@@H](CCCN=C(N)N)C(=O)N2CCC[C@H]2C(=O)N[C@@H](CCCN=C(N)N)C(=O)N[C@@H](Cc2ccc(O)cc2)C(N)=O)cc1 (stereo in doubt; 22),–,–,–,18000,–

# Now from value to molecule:
Ki (Vasopressin V1a receptor [1]) [pM],Kd (Vasopressin V1a receptor [2]) [pM],Ki (Vasopressin V1a receptor [3]) [pM],Ki (Oxytocin receptor) [pM],Ki (Vasopressin V2 receptor) [pM],Structure (SMILES)
310,–,–,–,–,COc1ccc(C[C@@H](NC(=O)Cc2cccc(N=[N+]=[N-])c2)C(=O)N[C@@H](Cc2ccccc2)C(=O)N[C@@H](CCC(N)=O)C(=O)N[C@@H](CC(N)=O)C(=O)N[C@@H](CCCNC(=N)N)C(=O)N2CCC[C@H]2C(=O)N[C@@H](CCCNC(=N)N)C(=O)N[C@@H](Cc2ccc(O)cc2)C(N)=O)cc1 (stereo in doubt; 14)
160,–,–,–,–,COc1ccc(C[C@@H](NC(=O)CCc2cccc(N=[N+]=[N-])c2)C(=O)N[C@@H](Cc2ccccc2)C(=O)N[C@@H](CCC(N)=O)C(=O)N[C@@H](CC(N)=O)C(=O)N[C@@H](CCCNC(=N)N)C(=O)N2CCC[C@H]2C(=O)N[C@@H](CCCNC(=N)N)C(=O)N[C@@H](Cc2ccc(O)cc2)C(N)=O)cc1 (stereo in doubt; 16)
590,150,200,4800,8000,COc1ccc(C[C@@H](NC(=O)Cc2ccc(N=[N+]=[N-])cc2)C(=O)N[C@@H](Cc2ccccc2)C(=O)N[C@@H](CCC(N)=O)C(=O)N[C@@H](CC(N)=O)C(=O)N[C@@H](CCCNC(=N)N)C(=O)N2CCC[C@H]2C(=O)N[C@@H](CCCNC(=N)N)C(=O)N[C@@H](Cc2ccc(O)cc2)C(N)=O)cc1 (stereo in doubt; 18)
1100,–,240,650,10000,COc1ccc(C[C@@H](NC(=O)Cc2cccc(N=[N+]=[N-])c2)C(=O)N[C@@H](Cc2ccccc2)C(=O)N[C@@H](CCC(N)=O)C(=O)N[C@@H](CC(N)=O)C(=O)N[C@@H](CCCNC(=N)N)C(=O)N2CCC[C@H]2C(=O)N[C@@H](CCCNC(=N)N)C(=O)N[C@@H](Cc2ccc(O)cc2)C(N)=O)cc1 (stereo in doubt; 19)
270,54,130,1400,16000,COc1ccc(C[C@@H](NC(=O)CCc2cccc(N=[N+]=[N-])c2)C(=O)N[C@@H](Cc2ccccc2)C(=O)N[C@@H](CCC(N)=O)C(=O)N[C@@H](CC(N)=O)C(=O)N[C@@H](CCCNC(=N)N)C(=O)N2CCC[C@H]2C(=O)N[C@@H](CCCNC(=N)N)C(=O)N[C@@H](Cc2ccc(O)cc2)C(N)=O)cc1 (stereo in doubt; 21)

# Reference: ChEMBL document CHEMBL1127544, “A new series of photoactivatable and iodinatable linear vasopressin antagonists” (J Med Chem, 1994)
